The source made the active and inactive calls. The calls are words filed in the database; no cut-off is given here.
Tests used:
[1] = Inhibition of Saccharomyces cerevisiae alcohol dehydrogenase measured every 5 mins for 2 hrs by spectrophotometry
Procedure, shortened: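 Yeast ADH in a microplate. DMSO sample stocks were serially diluted in 10 mM PBS pH 7.4 and combined with ethanol (25% in PBS) and β-NAD⁺ (1.87 mM in PBS), both as added solutions. The mix was equilibrated 5 min at 24 °C, then ADH (1180 unit/L solution) was added and incubated 2 h at 24 °C. NADH was read at A340 every 5 min. IC50 was the concentration halving NADH versus the PBS control at 2 h. Run in triplicate, with disulfiram as positive control.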

[2] = system: Radical scavenging activity; assay: Antioxidant activity assessed as DPPH radical scavenging activity after 30 mins by spectrophotometry; assay type: functional
Procedure, shortened: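 Microplate DPPH assay: 30 min incubation at room temperature, then absorbance read at 517 nm. IC50 is the concentration giving a 50% drop in absorbance relative to the DPPH control solution.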

[3] = Inhibition of aldehyde dehydrogenase
[4] = Activation of aldehyde dehydrogenase

Row | Compound | IC50 [1] | IC50 [2] | inhibition [3] | Activity [4]
1 | C[C@@H]1O[C@@H](OC[C@H]2O[C@@H](Oc3c(-c4ccc(O)c(O)c4)oc4cc(O)cc(O)c4c3=O)[C@H](OC(=O)/C=C/c3ccc(O)cc3)[C@@H](O)[C@@H]2O)[C@H](O)[C@H](O)[C@H]1O [CAMELLIQUERCETISIDE D] | 41.5 µM | 29.2 µM | inactive | inactive
2 | C[C@@H]1O[C@@H](OC[C@H]2O[C@@H](Oc3c(-c4ccc(O)c(O)c4)oc4cc(O)cc(O)c4c3=O)[C@H](OC(=O)/C=C/c3ccc(O)cc3)[C@@H](O)[C@@H]2O)[C@H](O)[C@H](O[C@@H]2O[C@H](CO)[C@@H](O)[C@H](O)[C@H]2O)[C@H]1O [CAMELLIQUERCETISIDE B] | 13.7 µM | 22 µM | inactive | inactive
3 | C[C@@H]1O[C@@H](OC[C@H]2O[C@@H](Oc3c(-c4ccc(O)c(O)c4)oc4cc(O)cc(O)c4c3=O)[C@H](OC(=O)/C=C/c3ccc(O)cc3)[C@@H](O[C@@H]3OC[C@H](O)[C@H](O)[C@H]3O)[C@@H]2O)[C@H](O)[C@H](O[C@@H]2O[C@H](CO)[C@@H](O)[C@H](O)[C@H]2O)[C@H]1O [CAMELLIQUERCETISIDE A] | 17.3 µM | 19.8 µM | inactive | inactive
4 | C[C@@H]1O[C@@H](OC[C@H]2O[C@@H](Oc3c(-c4ccc(O)cc4)oc4cc(O)cc(O)c4c3=O)[C@H](O)[C@@H](O)[C@H]2O)[C@H](O)[C@H](O[C@@H]2O[C@H](CO)[C@@H](O)[C@H](O)[C@H]2O)[C@H]1O | 17.6 µM | > 100 µM | inactive | inactive
5 | COc1cc(C(=O)O[C@@H]2Cc3c(O)cc(O)cc3O[C@@H]2c2ccc(O)c(O)c2)cc(O)c1O | 44.1 µM | 10.8 µM | inactive | inactive
6 | Cn1c(=O)c2c(ncn2C)n(C)c1=O [CAFFEINE] | 197 µM | > 100 µM | inactive | inactive
7 | O=C(O[C@@H]1Cc2c(O)cc(O)cc2O[C@@H]1c1ccc(O)cc1)c1cc(O)c(O)c(O)c1 | 44.3 µM | 2.8 µM | inactive | inactive
8 | O=C(O[C@@H]1Cc2c(O)cc(O)cc2O[C@@H]1c1ccc(O)c(O)c1)c1cc(O)c(O)c(O)c1 [EPICATECHIN GALLATE] | 65.5 µM | 1.5 µM | inactive | inactive
9 | O=c1c(O[C@@H]2O[C@H](CO)[C@H](O)[C@H](O)[C@H]2O)c(-c2ccc(O)cc2)oc2cc(O)cc(O)c12 [TRIFOLIN] | 70.3 µM | > 100 µM | inactive | inactive
10 | C[C@@H]1O[C@@H](OC[C@H]2O[C@@H](Oc3c(-c4ccc(O)c(O)c4)oc4cc(O)cc(O)c4c3=O)[C@H](OC(=O)/C=C/c3ccc(O)cc3)[C@@H](O[C@@H]3OC[C@H](O)[C@H](O)[C@H]3O)[C@@H]2O)[C@H](O)[C@H](O)[C@H]1O [CAMELLIQUERCETISIDE C] | 46.7 µM | 31.9 µM | inactive | inactive
11 | C[C@@H]1O[C@@H](OC[C@H]2O[C@@H](Oc3c(-c4ccc(O)c(O)c4)oc4cc(O)cc(O)c4c3=O)[C@H](O)[C@@H](O)[C@@H]2O)[C@H](O)[C@H](O[C@@H]2O[C@H](CO)[C@@H](O)[C@H](O)[C@H]2O)[C@H]1O | 19.7 µM | 7.7 µM | inactive | inactive
12 | Oc1cc(O)c2c(c1)O[C@H](c1cc(O)c(O)c(O)c1)[C@H](O)C2 [EPIGALLOCATECHIN] | 16.5 µM | 16.2 µM | inactive | inactive
13 | C[C@@H]1O[C@@H](OC[C@H]2O[C@@H](Oc3c(-c4ccc(O)cc4)oc4cc(O)cc(O)c4c3=O)[C@H](O)[C@@H](O)[C@@H]2O)[C@H](O)[C@H](O)[C@H]1O [NICOTIFLOROSIDE] | 40.4 µM | > 100 µM | inactive | inactive
14 | Cc1c(C)c2c(c(C)c1O)CC[C@@](C)(CCC[C@H](C)CCC[C@H](C)CCCC(C)C)O2 [ALPHA-TOCOPHEROL] |  | 11.4 µM |  | 
15 | O=C(/C=C\c1ccc(O)cc1)O[C@@H]1Cc2c(O)cc(O)cc2O[C@@H]1c1cc(O)c(O)c(O)c1 | 22.1 µM | 26.4 µM | inactive | inactive
16 | Oc1cc(O)c2c(c1)O[C@H](c1ccc(O)c(O)c1)[C@@H](O)C2 [CIANIDANOL] | 21.1 µM | 4.3 µM | inactive | inactive
17 | O=c1c(O[C@@H]2O[C@H](CO)[C@@H](O)[C@H](O)[C@H]2O)c(-c2cc(O)c(O)c(O)c2)oc2cc(O)cc(O)c12 | 19.9 µM | 28 µM | inactive | inactive
18 | O=C(O[C@@H]1Cc2c(O)cc(O)cc2O[C@@H]1c1cc(O)c(O)c(O)c1)c1cc(O)c(O)c(O)c1 [EPIGALOCATECHIN GALLATE] | 42.8 µM | 8.3 µM | inactive | inactive
19 | C[C@@H]1O[C@@H](OC[C@H]2O[C@@H](Oc3c(-c4ccc(O)c(O)c4)oc4cc(O)cc(O)c4c3=O)[C@H](O)[C@@H](O)[C@H]2O)[C@H](O)[C@H](O[C@@H]2O[C@H](CO)[C@@H](O)[C@H](O)[C@H]2O)[C@H]1O | 41 µM | 30.1 µM | inactive | inactive
20 | CCN(CC)C(=S)SSC(=S)N(CC)CC [DISULFIRAM] | 248 µM |  |  | 
21 | O=c1c(O[C@@H]2O[C@H](CO)[C@H](O)[C@H](O)[C@H]2O)c(-c2cc(O)c(O)c(O)c2)oc2cc(O)cc(O)c12 | 18.2 µM | 3.5 µM | inactive | inactive
22 | O=C(/C=C/c1ccc(O)cc1)O[C@@H]1Cc2c(O)cc(O)cc2O[C@@H]1c1cc(O)c(O)c(O)c1 | 8 µM | 43.8 µM | inactive | inactive

Source: ChEMBL document CHEMBL1955735, “Tea catechins and flavonoids from the leaves of Camellia sinensis inhibit yeast alcohol dehydrogenase” (Bioorg Med Chem, 2012)
